High-throughput results deposited in PubChem by The Scripps Research Institute Molecular Screening Center.
Shown are actives, neighbours in structure and some others; about 4.5% of the full set was active somewhere.
CHO parental Ca = ATP-evoked calcium signal inhibitors, parental CHO, primary screen, counter-screen for OX1R antagonist project, cell-based, fluorescence, Fluo-8 calcium dye; parental CHO-K1, ATP-induced calcium, Fluo-8 fluorescence; inhibition, % at 5.6 µM; 330,000 tested, 0.63% active;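 active = inhibition above that plate's mean sample inhibition plus 3 SD, cut at about 26% in these data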
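Assay system: parental CHO cells; Read-out basis: percent inhibition of ATP-evoked calcium rise, normalized to controls; Benchmarks: ATP and no-ATP DMSO wells; Compound dosing: single nominal dose of 5.6 µM per compound; Signal: Fluo-8 calcium dye fluorescence; Also added: ATP as calcium-mobilizing challenge; Repeats: singlicate.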
OX1R antag-1 = antagonists of human orexin 1 receptor (OX1R). OX1R-expressing cells, FRET antagonist read-out. inhibition, % at 6.6 µM. Orexin/Hypocretin receptor type 1 (Homo sapiens), O43613. AID 485270, 2010. 330,000 tested, 1.8% active; in the data active = inhibition mostly above about 38%, no sharp cut-off; inactive = mostly below about 40%
TAAR1 agonist = human TAAR1 agonists, primary screen, Fluo-8 calcium fluorescence, CHO RD-HGA16 cells; Trace amine-associated receptor 1 (Homo sapiens), Q96RJ0; vehicle wells 0%, saturating PEA agonist 100%; activation, % at 3 µM; 360,000 tested, 0.99% active; AID 624467, 2012;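 active = activation above the mean activation of all test compounds in the run plus 3 SD, cut at about 38% in these data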
Target sequence (Q96RJ0 whole entry, looked up): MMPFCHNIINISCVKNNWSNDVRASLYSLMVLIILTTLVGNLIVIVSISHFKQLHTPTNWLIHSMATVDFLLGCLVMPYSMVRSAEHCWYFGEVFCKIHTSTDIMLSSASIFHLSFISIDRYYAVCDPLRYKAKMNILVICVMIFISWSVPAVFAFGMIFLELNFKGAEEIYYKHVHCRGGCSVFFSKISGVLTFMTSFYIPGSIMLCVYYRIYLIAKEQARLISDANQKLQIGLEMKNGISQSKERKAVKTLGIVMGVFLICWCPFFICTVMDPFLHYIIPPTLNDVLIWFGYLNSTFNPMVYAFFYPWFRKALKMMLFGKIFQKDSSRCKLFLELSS
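Repeats: no replicates (n 1) | Material: CHO-derived RD-HGA16 cells with stable Gα16 and human TAAR1 | Technique: Kinetic Fluo-8 calcium fluorescence | Schedule: 17-24 h seeding, 75 min 37 °C dye, 30 min RT | Evaluation: % activation from peak over basal fluorescence ratio, DMSO-to-PEA scaled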
OX1R antag-2 = OX1R (HCRTR1) antagonists, primary screen, fluorescence, CHO/OX1R cells, Fluo-8 calcium, orexin A; Fluo-8 calcium fluorescence; inhibition, % at 5 µM; 330,000 tested, 0.43% active;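 active = inhibition above its plate's threshold, mean inhibition of all tested compounds on the plate plus 3 SD, cut at about 37% in these data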
TAAR1 antagonist = human TAAR1 antagonists, primary screen, Fluo-8 calcium fluorescence, CHO RD-HGA16 cells; inhibition, % at 3 µM; AID 624466, 2012; antagonist; 360,000 tested, 1.5% active; Trace amine-associated receptor 1 (Homo sapiens), Q96RJ0;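 active = inhibition above a per-plate cutoff, the mean inhibition of test compounds on that plate plus 3 SD, cut at about 49% in these data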
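System: RD-HGA16 CHO cells with stable hTAAR1 and Gα16 | Probe or stimulus: EC80 β-phenethylamine stimulus | Dosing: 3 µM, single point | Times: Dye loading 75 min at 37 °C, then 30 min room temperature | Measured by: Fluo-8 calcium-sensitive fluorescence | Read-out basis: % inhibition of agonist calcium response | Replicates: n of 1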
GPR7 antag = GPR7 receptor antagonists, primary screen, cell-based, fluorescence, single concentration; 290,000 tested, 1.1% active; AID 1861, 2009; GPR7-expressing cells, fluorescence antagonist assay; inhibition, % at 4.4 µM; in the data active = inhibition above about 16%, passing the limit was not always enough;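 note: cells stimulated with the agonist NPW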
Target sequence (P48145 whole entry, looked up): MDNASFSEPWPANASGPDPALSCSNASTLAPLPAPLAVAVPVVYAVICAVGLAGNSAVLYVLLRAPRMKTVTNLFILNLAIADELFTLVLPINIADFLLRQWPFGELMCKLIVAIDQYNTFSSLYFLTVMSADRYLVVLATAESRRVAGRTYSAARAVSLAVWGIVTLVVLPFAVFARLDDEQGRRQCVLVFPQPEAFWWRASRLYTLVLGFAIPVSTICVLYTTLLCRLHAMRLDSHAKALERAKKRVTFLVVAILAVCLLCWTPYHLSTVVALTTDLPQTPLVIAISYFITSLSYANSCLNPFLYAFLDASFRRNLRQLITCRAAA
OX1R Ca confirm = OX1R (HCRTR1) antagonists, confirmation, fluorescence, CHO/OX1R cells, Fluo-8 calcium, orexin A; orexin A calcium Fluo-8 fluorescence; AID 492963, 2010; inhibition, % at 5 µM; shares compounds with OX1R antag-2; 1,100 tested, 38% active; in the data active = inhibition above about 29%
CHO Ca counter = ATP-evoked calcium inhibition in parental CHO, counter-screen for OX1R antagonist project, cell-based, fluorescence, CHO-K1, triplicate; AID 492965, 2010; ATP-induced calcium, Fluo-8 fluorescence; 1,100 tested, 9.3% active; inhibition, % at 5.6 µM; shares compounds with OX1R antag-2;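 active = inhibition above a per-plate limit, the mean inhibition of that plate's test compounds plus 3 SD, cut at about 25% in these data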
OX1R HTRF confirm = OX1R (HCRTR1) antagonists, confirmation, cell-based, HTRF | shares compounds with OX1R antag-1 | OX1R-expressing cells, HTRF antagonist assay | inhibition, % at 6.6 µM | 1,800 tested, 49% active; in the data active = inhibition above about 55%;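 note: CHO cells expressing OX1R stimulated with orexin A at about EC80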
CHO-K1 HTRF = signal inhibition in parental CHO-K1 cells, counter-screen for OX1R antagonist project, cell-based, HTRF; 1,800 tested, 48% active; shares compounds with OX1R antag-1; HTRF counterscreen; inhibition, % at 6.6 µM; in the data active = inhibition above about 17%
Hits are given with their value; 0 = inactive; - = no result shown.

SMILES	CHO parental Ca	OX1R antag-1	TAAR1 agonist	OX1R antag-2	TAAR1 antagonist	GPR7 antag	OX1R Ca confirm	CHO Ca counter	OX1R HTRF confirm	CHO-K1 HTRF
CCn1ncc(-c2ccnc3cc(C(=O)O)nn23)c1C	0	0	0	0	0	0	-	-	-	-
CCOC(=O)c1[nH]c2ccccc2c1NC(=O)c1ccc(Br)o1	0	99	0	101	0	0	34	0	90	0
Cc1c(OCC(=O)N(C)C)ccc2c(-c3ccccc3)cc(=O)oc12	0	0	0	0	0	0	-	-	-	-
COc1cccc(OC)c1C(=O)Nc1nc(-c2ccccc2)cs1	0	97.0	0	38.5	0	0	30.3	0	89.0	0
CCNC(=O)C1(C)CCCN(C(=O)c2ccc3c(c2)C(C)(C)CCC3(C)C)C1 (stereo unspecified)	-	-	0	-	0	-	-	-	-	-
COc1cc(/C=C2/C(=O)NN(c3cccc(Cl)c3)C2=O)cc(OC)c1O	0	0	0	0	0	0	-	-	-	-
Cc1c(C(=O)OCC(=O)NCCN2C(=O)CSC2=O)oc2c1ccc1ccccc12	0	77	0	0	0	0	33	0	88	0
CCCCOC(=O)c1ccc(NC(=O)c2cc(Cl)ccc2OC)cc1	0	0	0	0	0	0	29	0	-	-
Cc1nn(C)c(C)c1N=Cc1c(O)ccc2ccccc12	0	83	0	43	0	0	0	0	77	0
CN(C)Cc1c(C(C)(C)O)[nH]c2ccc(C(F)(F)F)cc12	0	0	0	0	0	-	-	-	-	-
COc1ccc(NC(=O)CN(C)S(=O)(=O)c2ccc(Cl)cc2)cc1Cl	0	0	0	0	0	0	-	-	-	-
O=C(c1ccc(F)cc1)C1CCN(CCCn2c(=O)[nH]c3ccccc32)CC1	-	-	0	-	0	-	-	-	-	-
Cc1ccc2cc(C)c3nnc(SCC(=O)Nc4nc5c(s4)CCCC5)n3c2c1C	0	84.3	0	0	0	0	40.9	0	74.8	0
COC(=O)c1ccc([C@H]2C=C(C(=O)O)O[C@@H](OCc3ccc(CO)cc3)C2)cc1	0	0	0	0	0	-	-	-	-	-
Cc1cc(CNC(=O)COc2cc(F)ccc2[N+](=O)[O-])c2ccccc2n1	0	104.5	0	0	0	0	0	0	0	0
C[C@H](O)[C@@H]1CN2CCc3ccc(-c4ccc5c(c4)OCO5)cc3[C@@H]2C[C@@H]1N(C)C(=O)c1cccc(Cl)c1	-	-	0	-	0	-	-	-	-	-
CN(C)c1ccc(NC(=S)c2ccc3ccccc3n2)cc1	0	93.2	0	58.3	0	0	0	0	85.3	0
O=C(CCNC(=O)c1ccco1)NCCN1C(=O)S/C(=C\c2ccc(F)cc2)C1=O	0	47	0	45	0	-	0	0	90	24
Cc1ccc(NC(=O)COc2cccc(Oc3ccccc3)c2)cc1S(=O)(=O)N1CCOCC1	0	29.5	0	45.4	0	-	31.6	0	0	0
CC(C)n1c(=O)[nH][nH]c1=S	0	63	0	39	0	0	55	0	79	0
COc1ccc(C)cc1NC(=O)C1CCCN(S(=O)(=O)c2cccc3cccnc23)C1 (stereo unspecified)	0	79	-	0	-	0	0	0	80	0
O=C(Nc1ccc(Cl)c(Cl)c1)c1cccc(S(=O)(=O)NCc2cccnc2)c1	0	67	0	0	0	30	38	55	77	0
Nc1nc(CN2CCN(c3ccccc3)CC2)nc(N2CCCc3ccccc32)n1	0	0	0	0	0	0	-	-	-	-
COC(=O)c1c(N)[nH]c(C(=O)c2ccccc2)c1-c1ccccc1Br	-	-	0	-	0	-	-	-	-	-
CN1OC[C@@H]2CN3C(=Nc4cc(C(F)(F)F)cc(C(F)(F)F)c4)Sc4ccccc4[C@@H]3C[C@@H]21	-	-	0	-	0	-	-	-	-	-
SMILES	CHO parental Ca	OX1R antag-1	TAAR1 agonist	OX1R antag-2	TAAR1 antagonist	GPR7 antag	OX1R Ca confirm	CHO Ca counter	OX1R HTRF confirm	CHO-K1 HTRF
Cc1cc(N/N=C/c2cccc(Cl)c2)nc(NCc2ccccc2)n1	0	0	0	0	0	0	-	-	-	-
O=C1NC(=S)S/C1=C/c1ccc(Oc2cnccn2)cc1	0	0	0	0	0	0	-	-	-	-
CC1C(=O)N(Cc2ccc(F)cc2)c2ccccc2N1C(=O)c1c(F)cccc1F (stereo unspecified)	0	0	0	0	0	0	-	-	-	-
COC(=O)[C@]12C[C@H](CC(=O)N3CCN(C(=O)c4ccco4)CC3)C(=O)N(Cc3ccccc3)C1=C[C@H](C1CCCC1)O[C@@H]2C	-	-	0	-	0	-	-	-	-	-
O=C(NCc1ccco1)C(=O)NCC1OCCCN1S(=O)(=O)c1ccccc1 (stereo unspecified)	0	0	0	0	0	0	-	-	-	-
Cn1c(=O)c(C(=O)COC(=O)c2cc(-c3ccco3)nc3ccccc23)c(N)n(CC2CC2)c1=O	0	69	-	0	-	0	0	0	64	0
Cc1ccc(N(C)S(=O)(=O)c2cccc(C(=O)NCC(c3cccs3)N3CCOCC3)c2)cc1 (stereo unspecified)	0	78.4	0	46.8	0	-	38.3	0	93.9	0
Cc1ccc(CNS(=O)(=O)CCNC(=O)c2ccc3c(c2)OCO3)cc1	0	0	0	0	0	-	-	-	-	-
O=C(O)CCn1c(SCCOc2ccccc2)nc2ccccc21	0	87	0	58	0	0	32	0	75	0
Nc1nc(CSc2nnnn2-c2ccccc2)nc(N2CCCc3ccccc32)n1	0	83.3	0	65.1	0	0	29.5	0	0	0
CN(C)/C=C/C1=C([N+](=O)[O-])C(c2cccc([N+](=O)[O-])c2)NC(=O)N1 (stereo unspecified)	0	87.8	0	0	0	0	0	0	0	28.6
O=C1c2ccccc2C(=O)c2c1ccc(C(=O)N1CCCCC1)c2NCCO	0	0	0	0	0	0	-	-	-	-
CC(=O)OC1(C(C)=O)CCC2C3CC(Cl)C4=CC(=O)CCC4(C)C3CCC21C (stereo unspecified)	-	-	0	-	0	-	-	-	-	-
